One assay concerns HepG2. The assay can be described thus: Cytotoxicity against human HepG2 cells after 48 hrs by MTT assay. Format: functional, cell-based. To be noted: HepG2, 48 h. The gist of the method:
(§1)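 HepG2, SK-OV-3, NCI-H460 and HL 7702 lines grown as monolayers in DMEM with 10% FBS plus penicillin/streptomycin at 37 °C, 5% CO2. Exponentially growing cells were seeded and exposed to the indicated concentrations for 48 h. MTT was then added for 4 h at 37 °C, formazan was dissolved in DMSO, and OD was read at 490 nm. Each concentration was run in triplicate wells, with three independent runs per line.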
Background: Tetrazolium assays rely on reduction of a dye to a coloured formazan, in cell work by metabolically active cells.

In the next assay the test system is L02. The assay can be described thus: Cytotoxicity against human HL-7702 cells after 48 hrs by MTT assay. The class given is cell-based. Conditions: L02, 48 h. The gist of the method: as §1
The test system of another assay is SK-OV-3. The assay can be described thus: Cytotoxicity against human SKOV3 cells after 48 hrs by MTT assay. Format: functional, cell-based. To be noted: SK-OV-3, 48 h. The method in brief:
as §1

The test system of a further assay is NCI-H460. The assay can be described thus: Cytotoxicity against human NCI-H460 cells after 48 hrs by MTT assay. Format: functional, cell-based. Conditions: NCI-H460, 48 h. The gist of the method: as §1

For orientation: IC50 means the concentration that gives 50% inhibition. A low value points to greater potency. On to `CCOP(=O)(OCC)C(Nc1ccc(F)cc1)c1cc2cc(C)ccc2[nH]c1=O` (configuration not stated), for which the IC50 in the assay on HepG2 was 46.2 µM; with L02, greater than 100 µM; in the assay on SK-OV-3, 30.3 µM; in the assay on NCI-H460, greater than 100 µM.

For `CCOP(=O)(OCC)C(Nc1ccc(C)cc1)c1cc2ccccc2[nH]c1=O` (configuration not stated), the IC50 in the assay on HepG2 is 67.3 µM; in the assay with L02, greater than 100 µM; in the assay with SK-OV-3, 66.8 µM; with NCI-H460 it was greater than 100 µM.

Take `Cc1ccc2[nH]c(=O)c(C=O)cc2c1`: the IC50 with HepG2 was greater than 200 µM; in the assay on L02 it was greater than 100 µM; in the assay on SK-OV-3, greater than 200 µM; in the assay with NCI-H460, greater than 200 µM.

For `CCOP(=O)(OCC)C(Nc1ccc([N+](=O)[O-])cc1)c1cc2cc(OC)ccc2[nH]c1=O` (configuration not stated), the IC50 in the assay with HepG2 was 20.8 µM; in the assay with L02, greater than 100 µM; in the assay with SK-OV-3 it was 25.1 µM; in the assay on NCI-H460 it was 44.6 µM.

For the molecule `CCOP(=O)(OCC)C(Nc1cccc(C)c1)c1cc2cc3c(cc2[nH]c1=O)OCO3` (configuration not stated), the IC50 in the assay with HepG2, in the assay on L02, in the assay with SK-OV-3 and in the assay on NCI-H460 was greater than 100 µM each time.

As to `CCOP(=O)(OCC)C(Nc1ccc(C(F)(F)F)cc1)c1cc2ccccc2[nH]c1=O` (configuration not stated), the IC50 was 39.1 µM with HepG2, greater than 100 µM with L02, 25.8 µM in the assay with SK-OV-3 and greater than 100 µM in the assay with NCI-H460.

Regarding `CCOP(=O)(Cc1ccc(/N=C/c2cc3cc4c(cc3[nH]c2=O)OCO4)cc1)OCC`, the IC50 in the assay on HepG2 is 28.9 µM; in the assay with L02, greater than 100 µM; in the assay with SK-OV-3 it was 47.9 µM; in the assay with NCI-H460 it was greater than 100 µM.

Consider `CCCCNC(c1cc2cc(C)ccc2[nH]c1=O)P(=O)(OCC)OCC` (configuration not stated), for which the IC50 in the assay on HepG2 is 39.2 µM; in the assay with L02, greater than 100 µM; in the assay with SK-OV-3 it was 130 µM; in the assay with NCI-H460 it was greater than 100 µM.

As for `CCOP(=O)(OCC)C(Nc1ccccc1)c1cc2ccccc2[nH]c1=O` (configuration not stated), the IC50 was 46.3 µM with HepG2, greater than 100 µM in the assay on L02, 54.1 µM with SK-OV-3 and greater than 100 µM in the assay on NCI-H460.

For the molecule `CCOP(=O)(OCC)C(Nc1ccc([N+](=O)[O-])cc1)c1cc2cc3c(cc2[nH]c1=O)OCO3` (configuration not stated), the IC50 with HepG2 is 44 µM; with L02, greater than 100 µM; in the assay on SK-OV-3, 28.2 µM; in the assay with NCI-H460 it was greater than 100 µM.

As for `CCOP(=O)(OCC)C(Nc1ccccc1)c1cc2cc3c(cc2[nH]c1=O)OCO3` (configuration not stated), the IC50 with HepG2 was 45.2 µM; with L02, greater than 100 µM; in the assay on SK-OV-3, 65 µM; in the assay on NCI-H460 it was greater than 100 µM.

For `CCOP(=O)(OCC)C(Nc1ccc(C(F)(F)F)cc1)c1cc2cc3c(cc2[nH]c1=O)OCO3` (configuration not stated), the IC50 was 79 µM in the assay with HepG2, greater than 100 µM with L02, 22.4 µM in the assay with SK-OV-3 and greater than 100 µM in the assay on NCI-H460.

As to `O=Cc1cc2cc3c(cc2[nH]c1=O)OCO3`, the IC50 in the assay with HepG2 was greater than 200 µM; in the assay with L02, greater than 100 µM; with SK-OV-3 it was greater than 200 µM; with NCI-H460, greater than 200 µM.

As to `CCOP(=O)(OCC)C(Nc1ccc(C)cc1)c1cc2cc(C)ccc2[nH]c1=O` (configuration not stated), the IC50 in the assay with HepG2 was 37.6 µM; in the assay on L02 it was greater than 100 µM; in the assay with SK-OV-3, 37.2 µM; with NCI-H460 it was greater than 100 µM.

Consider `O=Cc1cc2ccccc2[nH]c1=O`, for which the IC50 is greater than 200 µM with HepG2, greater than 100 µM in the assay with L02, greater than 200 µM in the assay with SK-OV-3 and greater than 200 µM in the assay with NCI-H460.

For `CCOP(=O)(OCC)C(Nc1ccc(F)cc1)c1cc2cc3c(cc2[nH]c1=O)OCO3` (configuration not stated), the IC50 with HepG2 was 38 µM; with L02 it was greater than 100 µM; with SK-OV-3, 26.2 µM; in the assay with NCI-H460, 59.6 µM.

Turning to `CCOP(=O)(OCC)C(Nc1ccc([N+](=O)[O-])cc1)c1cc2cc(C)ccc2[nH]c1=O` (configuration not stated), the IC50 is 35.6 µM with HepG2, greater than 100 µM with L02, greater than 200 µM in the assay on SK-OV-3 and greater than 100 µM in the assay on NCI-H460.

For `CCOP(=O)(OCC)C(Nc1cccc(C)c1)c1cc2ccccc2[nH]c1=O` (configuration not stated), the IC50 with HepG2 was 65.5 µM; in the assay on L02, greater than 100 µM; in the assay with SK-OV-3 it was 56 µM; in the assay with NCI-H460, greater than 100 µM.

For `CCOP(=O)(OCC)C(Nc1ccc([N+](=O)[O-])cc1)c1cc2ccccc2[nH]c1=O` (configuration not stated), the IC50 in the assay with HepG2 was 75.2 µM; in the assay on L02, greater than 100 µM; with SK-OV-3, 30 µM; in the assay with NCI-H460, greater than 100 µM.

In the case of `O=c1[nH]cc(F)c(=O)[nH]1` [FLUOROURACIL], the figures for the IC50 in the assay on L02 and with SK-OV-3 were 58.7 µM and 26.3 µM, respectively.

In the case of `CCOP(=O)(OCC)C(Nc1ccc(F)cc1)c1cc2ccccc2[nH]c1=O` (configuration not stated), the IC50 with HepG2 was 37.2 µM; in the assay on L02, greater than 100 µM; in the assay on SK-OV-3 it was 41 µM; with NCI-H460, greater than 100 µM.

In the case of `CCCCNC(c1cc2cc3c(cc2[nH]c1=O)OCO3)P(=O)(OCC)OCC` (configuration not stated), the IC50 with HepG2 was 46.3 µM; in the assay with L02, greater than 100 µM; in the assay on SK-OV-3, 37.2 µM; with NCI-H460 it was 47.9 µM.

Regarding `CCCCNC(c1cc2ccccc2[nH]c1=O)P(=O)(OCC)OCC` (configuration not stated), the IC50 is 61.4 µM in the assay with HepG2, greater than 100 µM with L02, 38.3 µM with SK-OV-3 and greater than 100 µM in the assay with NCI-H460.

In the case of `CCOP(=O)(OCC)C(Nc1ccc(C(F)(F)F)cc1)c1cc2cc(OC)ccc2[nH]c1=O` (configuration not stated), the IC50 with HepG2 was 40.1 µM; in the assay on L02 it was greater than 100 µM; with SK-OV-3 it was 102 µM; in the assay with NCI-H460, greater than 100 µM.

For the molecule `CCOP(=O)(OCC)C(Nc1ccccc1)c1cc2cc(OC)ccc2[nH]c1=O` (configuration not stated), the IC50 was 60.8 µM with HepG2, greater than 100 µM in the assay on L02, 54.7 µM with SK-OV-3 and greater than 100 µM in the assay with NCI-H460.

With `COc1ccc2[nH]c(=O)c(C=O)cc2c1`, the IC50 was greater than 200 µM with HepG2, greater than 100 µM in the assay on L02, greater than 200 µM with SK-OV-3 and greater than 200 µM in the assay with NCI-H460.

Consider `CCOP(=O)(OCC)C(Nc1ccc(C)cc1)c1cc2cc3c(cc2[nH]c1=O)OCO3` (configuration not stated), for which the IC50 with HepG2 was 43.1 µM; in the assay with L02, greater than 100 µM; with SK-OV-3 it was 48.9 µM; in the assay with NCI-H460, greater than 100 µM.

`CCOP(=O)(OCC)C(Nc1ccc(C(F)(F)F)cc1)c1cc2cc(C)ccc2[nH]c1=O` (configuration not stated): the IC50 is 68.1 µM with HepG2, greater than 100 µM in the assay with L02, 191 µM in the assay with SK-OV-3 and greater than 100 µM with NCI-H460.

Consider `CCOP(=O)(OCC)C(Nc1ccc(C)cc1)c1cc2cc(OC)ccc2[nH]c1=O` (configuration not stated), for which the IC50 is 57.6 µM with HepG2, greater than 100 µM with L02, 60 µM in the assay on SK-OV-3 and greater than 100 µM in the assay on NCI-H460.

Turning to `CCOP(=O)(OCC)C(Nc1ccc(F)cc1)c1cc2cc(OC)ccc2[nH]c1=O` (configuration not stated), the IC50 is 58.9 µM in the assay with HepG2, greater than 100 µM with L02, 270 µM in the assay on SK-OV-3 and greater than 100 µM in the assay with NCI-H460.

Take `CCOP(=O)(Cc1ccc(/N=C/c2cc3ccccc3[nH]c2=O)cc1)OCC`: the concentration for half-maximal inhibition (IC50) was 17.9 µM in the assay with HepG2, greater than 100 µM in the assay on L02, 36 µM with SK-OV-3 and 57.9 µM in the assay on NCI-H460.

In the case of `CCOP(=O)(OCC)C(Nc1cccc(C)c1)c1cc2cc(OC)ccc2[nH]c1=O` (configuration not stated), the IC50 is 45.5 µM in the assay with HepG2, greater than 100 µM in the assay with L02, 73 µM with SK-OV-3 and greater than 100 µM with NCI-H460.

Take `CCCCNC(c1cc2cc(OC)ccc2[nH]c1=O)P(=O)(OCC)OCC` (configuration not stated): the IC50 in the assay with HepG2 was 43.2 µM; in the assay on L02, greater than 100 µM; in the assay with SK-OV-3, 58.2 µM; in the assay on NCI-H460 it was greater than 100 µM.

As to `CCOP(=O)(OCC)C(Nc1ccccc1)c1cc2cc(C)ccc2[nH]c1=O` (configuration not stated), the IC50 was 39.6 µM with HepG2, greater than 100 µM with L02, 69.4 µM with SK-OV-3 and greater than 100 µM in the assay on NCI-H460.

`CCOP(=O)(OCC)C(Nc1cccc(C)c1)c1cc2cc(C)ccc2[nH]c1=O` (configuration not stated): the IC50 in the assay on HepG2 was 46 µM; with L02 it was greater than 100 µM; with SK-OV-3, 342 µM; in the assay on NCI-H460, greater than 100 µM.

For `CCOP(=O)(Cc1ccc(/N=C/c2cc3cc(OC)ccc3[nH]c2=O)cc1)OCC`, the IC50 is 17.3 µM in the assay with HepG2, greater than 100 µM in the assay on L02, 53 µM in the assay on SK-OV-3 and greater than 100 µM with NCI-H460.

For the origin of these results see ChEMBL document CHEMBL4261516, “Design, synthesis and pharmacological evaluation of new 2-oxo-quinoline derivatives containing α-aminophosphonates as potential antitumor agents” (Medchemcomm, 2017).
